Data taken from ChEMBL document CHEMBL1126715, “Synthesis and tissue distribution of (m-[125I]iodobenzyl)trozamicol ([125I]MIBT): potential radioligand for mapping central cholinergic innervation” (J Med Chem, 1993).

Assays:
Rattus norvegicus [1] = species: Rattus norvegicus; assay: Tissue distribution in rat heart after 5 minutes (n=3); format: ADME, organism-based; conditions: in vivo
Procedure, shortened: (§1)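 Male Wistar rats (200-350 g) under ether anesthesia; radiotracer (3-5 μCi in 0.1 mL 50% aqueous ethanol) given iv. At 5, 30, 60 and 180 min, blood was drawn by cardiac puncture and animals were killed by cardiectomy. Organs were weighed and γ-counted against a 1:100 dilution of the injected dose. Results are given as % injected dose/g tissue; ratios are taken between tissue levels.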

Rattus norvegicus [2] = species: Rattus norvegicus; assay: Tissue distribution in rat kidney after 30 minutes (n=3); format: ADME, organism-based; conditions: in vivo, 0.5 h; procedure, shortened: as §1
Rattus norvegicus [3] = species: Rattus norvegicus; assay: Tissue distribution in rat liver after 180 minutes (n=3); format: ADME, organism-based; conditions: in vivo, 3 h
Procedure, shortened: (§2)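 Male Wistar rats (200-350 g) under ether, iv [125I]tracer (3-5 μCi in 0.1 mL 50% aqueous EtOH). At 5, 30, 60 or 180 min, blood taken by cardiac puncture and the rat killed by cardiectomy. Organs weighed and γ-counted against 1:100 dilutions of the injected dose; results in % injected dose/g, with range.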

Rattus norvegicus [4] = species: Rattus norvegicus; assay: Tissue distribution in rat liver after 30 minutes (n=3); format: ADME, organism-based; conditions: in vivo, 0.5 h; procedure, shortened: as §1
Rattus norvegicus [5] = species: Rattus norvegicus; assay: Tissue distribution in rat liver after 5 minutes (n=3); format: ADME, organism-based; conditions: in vivo; procedure, shortened: as §2
Rattus norvegicus [6] = species: Rattus norvegicus; assay: Tissue distribution in rat liver after 60 minutes (n=3); format: ADME, organism-based; conditions: in vivo, 1 h; procedure, shortened: as §1
Rattus norvegicus [7] = species: Rattus norvegicus; assay: Tissue distribution in rat lung after 180 minutes (n=3); format: ADME, organism-based; conditions: in vivo, 3 h; procedure, shortened: as §2
Rattus norvegicus [8] = species: Rattus norvegicus; assay: Tissue distribution in rat lung after 60 minutes (n=3); format: ADME, organism-based; conditions: in vivo, 1 h; procedure, shortened: as §1
Rattus norvegicus [9] = species: Rattus norvegicus; assay: Tissue distribution in rat muscle after 30 minutes (n=3); format: ADME, organism-based; conditions: in vivo, 0.5 h; procedure, shortened: as §2
Rattus norvegicus [10] = species: Rattus norvegicus; assay: Tissue distribution in rat muscle after 5 minutes (n=3); format: ADME, organism-based; conditions: in vivo; procedure, shortened: as §1
Rattus norvegicus [11] = species: Rattus norvegicus; assay: Tissue distribution in rat spleen after 180 minutes (n=3); format: ADME, organism-based; conditions: in vivo, 3 h; procedure, shortened: as §1
Rattus norvegicus [12] = species: Rattus norvegicus; assay: Tissue distribution in rat spleen after 30 minutes (n=3); format: ADME, organism-based; conditions: in vivo, 0.5 h; procedure, shortened: as §1
Rattus norvegicus [13] = species: Rattus norvegicus; assay: Tissue distribution in rat thyroid after 180 minutes (n=3); format: ADME, organism-based, Thyroid gland; conditions: in vivo, 3 h; procedure, shortened: as §1
Rattus norvegicus [14] = species: Rattus norvegicus; assay: Tissue distribution in rrat heart after 60 minutes (n=3); format: ADME, organism-based; conditions: in vivo, 1 h; procedure, shortened: as §1
Rattus norvegicus [15] = species: Rattus norvegicus; assay: Tissue distribution in rat blood after 180 minutes (n=3); format: ADME, organism-based; conditions: in vivo, 3 h; procedure, shortened: as §1
Rattus norvegicus [16] = species: Rattus norvegicus; assay: Tissue distribution in rat blood after 30 minutes (n=3); format: ADME, organism-based; conditions: in vivo, 0.5 h; procedure, shortened: as §1
Rattus norvegicus [17] = species: Rattus norvegicus; assay: Tissue distribution in rat blood after 60 minutes (n=3); format: ADME, organism-based; conditions: in vivo, 1 h; procedure, shortened: as §2
Rattus norvegicus [18] = species: Rattus norvegicus; assay: Tissue distribution in rat brain after 30 minutes (n=3); format: ADME, organism-based; conditions: in vivo, 0.5 h; procedure, shortened: as §1
Rattus norvegicus [19] = species: Rattus norvegicus; assay: Tissue distribution in rat brain after 5 minutes (n=3); format: ADME, organism-based; conditions: in vivo; procedure, shortened: as §1
Rattus norvegicus [20] = species: Rattus norvegicus; assay: Tissue distribution in rat brain after 60 minutes (n=3); format: ADME, organism-based; conditions: in vivo, 1 h; procedure, shortened: as §1
Rattus norvegicus [21] = species: Rattus norvegicus; assay: Effect of vesamicol on the accumulation in rat blood [0.05 (0.04-0.06)]; format: ADME, organism-based; conditions: in vivo
Procedure, shortened: (§3)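 Male Wistar rats (n = 4/group) given iv vehicle (100 μL 50% aqueous EtOH) or dl-vesamicol (1.01 μmol/kg); 15 min later iv radiotracer (2.0 μCi in 100 μL 50% aqueous EtOH); killed 30 min post-tracer. Blood by cardiac puncture, organs weighed and γ-counted vs 1:100 injected-dose dilution; % dose/g tissue (range); tissue/blood ratios.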

Rattus norvegicus [22] = species: Rattus norvegicus; assay: Tissue distribution in rat gonads after 30 minutes (n=3); format: ADME, organism-based, Gonad; conditions: in vivo, 0.5 h; procedure, shortened: as §1
Rattus norvegicus [23] = species: Rattus norvegicus; assay: Tissue distribution in rat gonads after 5 minutes (n=3); format: ADME, organism-based, Gonad; conditions: in vivo; procedure, shortened: as §1
Rattus norvegicus [24] = species: Rattus norvegicus; assay: Effect of vesamicol on the accumulation in rat gonads [0.15 (0.14-0.15)]; format: ADME, organism-based; conditions: in vivo; procedure, shortened: as §3
Rattus norvegicus [25] = species: Rattus norvegicus; assay: Effect of vesamicol on the accumulation in rat heart [0.25 (0.21-0.30)]; format: ADME, organism-based; conditions: in vivo
Procedure, shortened: (§4)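 Male Wistar rats. Pretreatment at t = 0 was iv vehicle (50% aqueous EtOH) or iv dl-vesamicol (1.01 μmol/kg). At 15 min, iv [125I]tracer (2.0 μCi in 100 μL 50% aqueous EtOH) was given; rats were killed 30 min later. Tissues were weighed and γ-counted, and values expressed as % injected dose/g; n = 4 per group.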

Rattus norvegicus [26] = species: Rattus norvegicus; assay: Effect of vesamicol on the accumulation in rat kidney [1.76 (1.55-2.08)]; format: ADME, organism-based; conditions: in vivo; procedure, shortened: as §3
Rattus norvegicus [27] = species: Rattus norvegicus; assay: Effect of vesamicol on the accumulation in rat lung [1.56 (1.28-1.90)]; format: ADME, organism-based; conditions: in vivo; procedure, shortened: as §3
Rattus norvegicus [28] = species: Rattus norvegicus; assay: Regional kinetics in the rat brain caudate-putamen at 120 minutes; format: ADME, organism-based; conditions: in vivo, 2 h
Procedure, shortened: (§5)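 Male Wistar rats (n = 4 per time point) under ether received (+)-radiotracer iv (2 μCi in 100 μL 50% aqueous EtOH). They were killed at 30, 120 or 180 min. Brains were partially frozen and dissected into striatum, cerebellum, cortex and remainder. Regions were γ-counted against injected-dose dilutions and expressed as % injected dose/g tissue.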

Rattus norvegicus [29] = species: Rattus norvegicus; assay: Regional kinetics in the rat brain caudate-putamen at 30 minutes; format: ADME, organism-based; conditions: in vivo, 0.5 h; procedure, shortened: as §5
Rattus norvegicus [30] = species: Rattus norvegicus; assay: Regional kinetics in the rat brain cortex at 180 minutes; format: ADME, organism-based; conditions: in vivo, 3 h
Procedure, shortened: (§6)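 Male Wistar rats under ether anaesthesia, iv (+)-[125I]tracer (2 μCi in 100 μL 50% aqueous EtOH); killed at 30, 120 or 180 min. Brains partially frozen and dissected into striatum, cerebellum, cortex and remainder, then counted for radioactivity. Results are % injected dose/g, calculated against counted dilutions of the injected dose.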

Rattus norvegicus [31] = species: Rattus norvegicus; assay: Regional kinetics in the rat cerebellum at 120 minutes; format: ADME, organism-based; conditions: in vivo, 2 h; procedure, shortened: as §6
Rattus norvegicus [32] = species: Rattus norvegicus; assay: Effect of vesamicol on the accumulation in rat thyroid [1.77 (1.47-1.93)]; format: ADME, organism-based, Thyroid gland; conditions: in vivo; procedure, shortened: as §4
Rattus norvegicus [33] = species: Rattus norvegicus; assay: Ratio of effect 4-aminobenzovesamicol on regional distribution between rat brain caudate and cerebellum; format: ADME, organism-based; conditions: in vivo
Rattus norvegicus [34] = species: Rattus norvegicus; assay: Ratio of effect 4-aminobenzovesamicol on regional distribution between rat brain caudate and cortex; format: ADME, organism-based; conditions: in vivo
Rattus norvegicus [35] = species: Rattus norvegicus; assay: Ratio of effect haloperidol on regional distribution between rat brain caudate and cerebellum; format: ADME, organism-based; conditions: in vivo
Rattus norvegicus [36] = species: Rattus norvegicus; assay: Ratio of regional kinetics between rat brain caudate and cerebellum at 180 minutes; format: ADME, organism-based; conditions: in vivo, 3 h
Procedure, shortened: (§7)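 Male Wistar rats (n = 4/group) under ether anesthesia, iv (+)-[125I]MIBT (2 μCi in 100 μL 50% aqueous EtOH); killed at 30, 120, 180 min. Brains partially frozen, dissected into striatum, cerebellum, cortex and remainder; radioactivity counted, % dose/g vs injected-dose dilutions; caudate/cortex and caudate/cerebellum ratios.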

Rattus norvegicus [37] = species: Rattus norvegicus; assay: Effect of 4-aminobenzovesamicol on the regional distribution of compound in the rat brain cortex (n=4) [0.23 (0.19-0.25)]; format: ADME, organism-based; conditions: in vivo
Rattus norvegicus [38] = species: Rattus norvegicus; assay: Effect of 4-aminobenzovesamicol on the regional distribution of compound in the rat cerebellum (n=4) [0.12 (0.10-0.13)]; format: ADME, organism-based; conditions: in vivo
Rattus norvegicus [39] = species: Rattus norvegicus; assay: Effect of haloperidol on the regional distribution of compound in the remainder of rat brain (n=4) [0.33 (0.28-0.40)]; format: ADME, organism-based; conditions: in vivo
Rattus norvegicus [40] = species: Rattus norvegicus; assay: Ratio of regional kinetics between rat brain caudate and cortex at 180 minutes; format: ADME, organism-based; conditions: in vivo, 3 h; procedure, shortened: as §7
Rattus norvegicus [41] = species: Rattus norvegicus; assay: Ratio of tissue distribution between rat brain and blood after 30 min; format: ADME, organism-based; conditions: 0.5 h
Procedure, shortened: (§8)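 Male Wistar rats (200-350 g) under ether anesthesia, iv radiotracer (3-5 μCi in 0.1 mL 50% aqueous ethanol). At 5, 30, 60, 180 min blood taken by cardiac puncture, animal killed by cardiectomy; organs weighed, γ-counted against 1:100 injected-dose dilution; % injected dose/g tissue; brain/blood ratio.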

[42] = Ratio of tissue distribution between rat brain and blood after 5 min; format: ADME, organism-based; conditions: brain and blood; procedure, shortened: as §8
Rattus norvegicus [43] = species: Rattus norvegicus; assay: Ratio of tissue distribution between rat brain and blood after 60 min; format: ADME, organism-based; conditions: 1 h; procedure, shortened: as §1
[44] = Ratio of tissue distribution between rat heart and blood after 5 min; format: ADME, organism-based; conditions: heart and blood; procedure, shortened: as §1
Rattus norvegicus [45] = species: Rattus norvegicus; assay: Tissue distribution in rat lung after 5 minutes (n=3); format: ADME, organism-based; conditions: in vivo; procedure, shortened: as §1

O[C@@H]1CCN(Cc2cccc([125I])c2)C[C@H]1N1CCC(c2ccccc2)CC1 (stereo in doubt; (+))
Dose/g (Rattus norvegicus [1]): 1.14%
Dose/g (Rattus norvegicus [2]): 1.32%
Dose/g (Rattus norvegicus [3]): 1.18%
Dose/g (Rattus norvegicus [4]): 2.18%
Dose/g (Rattus norvegicus [5]): 1.6%
Dose/g (Rattus norvegicus [6]): 1.91%
Dose/g (Rattus norvegicus [7]): 0.39%
Dose/g (Rattus norvegicus [8]): 0.82%
Dose/g (Rattus norvegicus [9]): 0.16%
Dose/g (Rattus norvegicus [10]): 0.34%
Dose/g (Rattus norvegicus [11]): 0.44%
Dose/g (Rattus norvegicus [12]): 1.07%
Dose/g (Rattus norvegicus [13]): 13.13%
Dose/g (Rattus norvegicus [14]): 0.15%
Dose/g (Rattus norvegicus [15]): 0.07%
Dose/g (Rattus norvegicus [16]): 0.12%
Dose/g (Rattus norvegicus [17]): 0.09%
Dose/g (Rattus norvegicus [18]): 0.36%
Dose/g (Rattus norvegicus [19]): 0.57%
Dose/g (Rattus norvegicus [20]): 0.27%
Dose/g (Rattus norvegicus [21]): 0.05%
Dose/g (Rattus norvegicus [22]): 0.15%
Dose/g (Rattus norvegicus [23]): 0.13%
Dose/g (Rattus norvegicus [24]): 0.15%
Dose/g (Rattus norvegicus [25]): 0.24%
Dose/g (Rattus norvegicus [26]): 0.91%
Dose/g (Rattus norvegicus [27]): 1.59%
Dose/g (Rattus norvegicus [28]): 0.67%
Dose/g (Rattus norvegicus [29]): 0.64%
Dose/g (Rattus norvegicus [30]): 0.25%
Dose/g (Rattus norvegicus [31]): 0.28%
Dose/g (Rattus norvegicus [32]): 2.02%
Ratio (Rattus norvegicus [33]): 2.07
Ratio (Rattus norvegicus [34]): 1.57
Ratio (Rattus norvegicus [35]): 10.97
Ratio (Rattus norvegicus [36]): 2.95
Dose/g (Rattus norvegicus [37]): 0.15%
Dose/g (Rattus norvegicus [38]): 0.11%
Dose/g (Rattus norvegicus [39]): 0.17%
Ratio (Rattus norvegicus [40]): 1.93
Ratio (Rattus norvegicus [41]): 3.18
Kp at 5 min [42]: 2.33
Ratio (Rattus norvegicus [43]): 3.08
Kp at 5 min [44]: 4.68
Dose/g (Rattus norvegicus [45]): 3.67%
